Data on 21 molecules can be found in PMC4127403 (Analytical chemistry, 2012).

Some results are limits rather than exact numbers.

Data set [1] has as its target aequorin (AEQ), cysteine-free mutant (Aequorea victoria, UniProt P07164, C152S/C159S/C187S). In words: AEQ bioluminescence inhibition assay. The data set is classed as biochemical. Particulars: for effect on bioluminescence emission of AEQ: 5.0 × 10^–10 M coelenterazine, 2 h incubation; for expected suitability for the inhibition assay: speculated, compounds not available, test planned.

The subject of data set [2] is aequorin (AEQ). In words: AEQ bioluminescence inhibition assay in spiked human serum. The data set is classed as biochemical, Aequorea victoria. The method in brief:
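Cysteine-free apoaequorin was expressed in E. coli, secreted, and purified by DEAE and butyl HIC to >95% purity. Human serum was spiked with test compound standards in DMSO (90 μL serum + 10 μL standard). 20 μL of this was added to 80 μL 1.21 × 10−7 M apoAEQ in Buffer A with 5.0 × 10−10 M final coelenterazine, in triplicate, held 2 h at 4 °C. Ca2+/Tris pH 7.5 injection triggered light, collected for 6 s.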

In data set [3] the test system is aequorin (AEQ). In words: Effect of OH-PCB on AEQ. In kind it is biochemical, Aequorea victoria. The conditions noted are these: initial experiments with apoaequorin and coelenterazine. The method in brief: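 ApoAEQ stock was diluted to 1.21 × 10−7 M in 30 mM Tris/HCl pH 7.5, 2 mM EDTA and charged with three-fold molar excess coelenterazine, 4 °C, 18 h. Aequorin was then mixed with test compound in DMSO at 10% or 20% v/v, with DMSO-only and buffer controls. A 10 μL portion was triggered with 50 μL 100 mM Tris/HCl pH 7.5, 100 mM CaCl2 and read on a tube luminometer.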

Data set [4] has as its system aequorin (AEQ). In words: AEQ bioluminescence inhibition assay in spiked tap water. The data set is classed as biochemical, Aequorea victoria. Summed up: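 Tap water was spiked with test compound standards prepared in DMSO. Same conditions as the buffer assay: 20 μL sample into 80 μL 1.21 × 10−7 M apoAEQ (30 mM Tris/HCl pH 7.5, 2 mM EDTA), 5.0 × 10−10 M final coelenterazine, triplicates, 2 h at 4 °C. Light was triggered with 100 μL 100 mM Tris/HCl pH 7.5, 100 mM CaCl2 and read for 6 s.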

The test system of data set [5] is aequorin (AEQ). In words: Selectivity studies of the AEQ inhibition assay. The conditions noted are these: 1.0 × 10^−4 M compound, 5.0 × 10^−10 M coelenterazine. In kind it is biochemical, Aequorea victoria. The method in brief: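 Selectivity used the optimized inhibition format with various organic compounds dissolved in DMSO. 1.21 × 10−7 M apoAEQ was incubated with 1.0 × 10−4 M compound and 5.0 × 10−10 M coelenterazine, 2 h at 4 °C. Light was triggered by Ca2+ (100 mM CaCl2, 100 mM Tris/HCl pH 7.5) and collected for 6 s. Values are the mean of three measurements ± 1 standard deviation.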

For data set [6] the following is noted: cited from earlier work.
The conditions of data set [7]: fetal rat plasma and brain; cited from earlier work.
Another data set deals with apoaequorin (apoAEQ) (Aequorea victoria, UniProt P07164, C152S/C159S/C187S). In words: Coelenterazine dose-response curve - EC50 determination. The data set is classed as biochemical.
apoaequorin (apoAEQ), sequence (P07164 8-196 C152S/C159S/C187S): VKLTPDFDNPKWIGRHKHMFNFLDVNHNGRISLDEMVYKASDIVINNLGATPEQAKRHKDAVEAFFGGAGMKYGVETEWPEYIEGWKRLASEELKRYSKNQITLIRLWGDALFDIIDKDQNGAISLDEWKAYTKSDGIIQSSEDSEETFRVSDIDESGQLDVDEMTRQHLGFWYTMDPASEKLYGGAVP

aequorin (AEQ), cysteine-free mutant, sequence (P07164 8-196 C152S/C159S/C187S): as above

With `Oc1ccccc1-c1cc(Cl)c(Cl)c(Cl)c1Cl` [2 hydroxy-2',3',4',5'-tetrachlorobiphenyl], the IC50 in data set [1] came to 1.33 µM.

For the molecule `Oc1cccc(-c2cc(Cl)ccc2Cl)c1O` [2,3-dihydroxy-2',5'-dichlorobiphenyl], half-maximal inhibition in data set [1] (IC50) required 1380 µM.

The molecule `Oc1cccc(-c2ccc(Cl)c(Cl)c2)c1O` [2,3-dihydroxy-3',4'-dichlorobiphenyl] returned a concentration for half-maximal inhibition (IC50) in data set [1] of 550 µM.

With `Oc1ccc(Cl)cc1-c1cc(Cl)c(Cl)c(Cl)c1Cl` [2-hydroxy-2',3',4',5,5'-pentachlorobiphenyl], in the data set on aequorin (AEQ) [2], the “detection limit in serum” value was 5.02 µM. Moreover, the “decrease of AEQ bioluminescence activity” value in the data set with aequorin (AEQ) [3] is 99%. In the data set with aequorin (AEQ) [4], the “detection limit in tap water” value was 132 nM. In data set [1], this molecule displayed an IC50 of 0.097 µM. Further, the detection limit in data set [1] (5.0 × 10^−10 M coelenterazine, buffer) was 33 nM. In addition, the “detection limit in buffer containing HSA” value in data set [1] (buffer containing HSA (data not shown)) was determined as 3.45 µM.

Turning to `Oc1c(Cl)ccc(Cl)c1-c1cc(Cl)c(Cl)cc1Cl` [2-hydroxy-2',3,4',5',6-pentachlorobiphenyl], it took 0.028 µM to reach half-maximal inhibition in data set [1] (IC50). Further, in data set [1] (best detection limit of the assay (abstract)), the detection limit was determined as 11 nM.

In data set [1], `Oc1ccccc1-c1c(Cl)cc(Cl)cc1Cl` [2-hydroxy-2',4',6'-trichlorobiphenyl] registered an IC50 of 155 µM.

Consider `Oc1ccc(-c2ccc(Cl)c(Cl)c2)cc1O` [3,4-dihydroxy-3',4'-dichlorobiphenyl], for which, in data set [1], the IC50 is more than 2000 µM and the “effect on bioluminescence emission of AEQ” value (“effect … of AEQ” for short) is “did not produce a decrease in the bioluminescence emission of AEQ”.

Consider `O=C(O)c1cccc(Cl)c1` [3-chloro-benzoic acid], for which, in the data set on aequorin (AEQ) [5], the “effect on bioluminescence generated by AEQ” value (from here on “effect … by AEQ”) is recorded as “do not decrease the bioluminescence”.

As to `Oc1cccc(-c2ccc(Cl)cc2)c1` [3-hydroxy-4'-chlorobiphenyl], in data set [1], the IC50 is more than 2000 µM and the “effect … of AEQ” value is “did not produce a decrease in the bioluminescence emission of AEQ”.

For the molecule `Oc1ccc(-c2cc(Cl)c(Cl)c(Cl)c2Cl)cc1Cl` [4-hydroxy-2',3,3',4',5'-pentachlorobiphenyl], in data set [1], inhibition was half-maximal at 2.28 µM (IC50) and the “effect … of AEQ” value is reported as “greatly inhibited aequorin bioluminescence”.

In turn, `Oc1c(Cl)cc(-c2ccc(Cl)cc2Cl)cc1Cl` [4-hydroxy-2',3,4',5-tetrachlorobiphenyl] came in with an IC50 in data set [1] of 17.5 µM.

As for `Oc1c(Cl)cc(-c2ccccc2Cl)cc1Cl` [4-hydroxy-2',3,5-trichlorobiphenyl], half-maximal inhibition in data set [1] (IC50) required 290 µM.

Molecule `Oc1ccc(-c2c(Cl)cc(Cl)cc2Cl)cc1` [4-hydroxy-2',4',6'-trichlorobiphenyl] gave a half-maximal inhibitory concentration (IC50) in data set [1] of 15.4 µM.

In turn, `Oc1ccc(-c2cc(Cl)ccc2Cl)cc1` [4-hydroxy-2',5'-dichlorobiphenyl] had a half-maximal inhibitory concentration (IC50) in data set [1] of 138 µM.

As to `Oc1ccc(-c2c(Cl)c(Cl)cc(Cl)c2Cl)c(Cl)c1` [4-hydroxy-2,2',3',5',6'-pentachlorobiphenyl], in data set [1], the IC50 came out at 9.77 µM and the “effect … of AEQ” value is on record as “greatly inhibited aequorin bioluminescence”.

With `Oc1c(Cl)cc(-c2cc(Cl)c(Cl)cc2Cl)c(Cl)c1Cl` [4-hydroxy-2,2',3,4',5,5'-hexachlorobiphenyl], in data set [1], the “expected suitability for the inhibition assay” value is on record as “would be suitable for this inhibition assay”. Moreover, in data set [6], the “estrogenic activity” value was “anti-estrogenic”.

As for `Oc1c(Cl)cc(-c2ccc(Cl)c(Cl)c2)c(Cl)c1Cl` [4-hydroxy-2,3,3',4',5-pentachlorobiphenyl], in data set [7], the “levels of thyroxine after exposure” value is on record as “lower levels of thyroxine”. Also, the “expected suitability for the inhibition assay” value in data set [1] is given as “would be suitable for this inhibition assay”. Besides, the “estrogenic activity” value in data set [6] was “weakly estrogenic”.

Take `Oc1c(Cl)cc(-c2ccc(Cl)c(Cl)c2)cc1Cl` [4-hydroxy-3,3',4',5-tetrachlorobiphenyl]: in data set [1], 130 µM corresponded to half-maximal inhibition (IC50) and the “effect … of AEQ” value was “only a small alteration of the bioluminescence signal”.

On to `NC12CC3CC(CC(C3)C1)C2` [amantadine], for which the “effect … by AEQ” value in the data set on aequorin (AEQ) [5] is “do not decrease the bioluminescence”.

On to `Oc1ccc(Cc2nc3c(Cc4ccccc4)nc(-c4ccc(O)cc4)cn3c2O)cc1` [coelenterazine], for which the EC50 at apoaequorin (apoAEQ) stood at 0.0618 µM.

Turning to `CN1CCC[C@H]1c1cccnc1` [nicotine], the “effect … by AEQ” value with aequorin (AEQ) [5] is “do not decrease the bioluminescence”.
